Screens as filed in PubChem.
In the library only some 2.3% were active in any assay of this set; here they are far more common.
MEKK3 PB1 HTS: modulators of MEKK3-MEK5 PB1 binding, primary screen, biochemical, wildtype MEKK3, multiplex bead flow cytometry, Alexa488-MEK5 | bead-based flow cytometry, Alexa488-MEK5 binding to MEKK3; actives lie on both sides; 0 = blocked by unlabeled MEK5, 100 = vehicle | Mitogen-activated protein kinase kinase kinase 3 (Homo sapiens), Q99759 | actives 1.4% (n = 290,000) | binding response (% of control), % at 10 µM;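 active = binding response more than 3 SD above or below the average of its plate-row segment, actives on both sides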;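 note: Alexa488 bead fluorescence after subtracting the streptavidin-only scavenger bead signal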
MEKK2 WT-MEK5: modulators of MEK5 binding to wildtype MEKK2, primary screen, biochemical, multiplex bead flow cytometry, Alexa488-MEK5; actives 1.1% (n = 290,000); binding response (% of control), % at 10 µM; AID 1531, 2009; Alexa488-MEK5 binding to MEKK2 WT; actives lie on both sides; in the data active = binding response below about 67% or above about 130%
Arrestin-AP2 inh: inhibitors of beta-arrestin/AP2 binding, primary screen, biochemical, GPCR trafficking, flow cytometry | beta-arrestin 1 C-terminal peptide binding to AP2 beta2-adaptin appendage (human) | FITC-arrestin peptide / GST-AP2 beads; AP2 beta2 appendage carries R879A mutation | inhibition, % at 10 µM | actives 0.31% (n = 340,000);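 active = inhibition above a set limit, near 3 SD of compounds lacking own fluorescence, cut at about 54% in these data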;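 note: plate controls were DMSO wells for no effect and 5 µM unlabelled arrestin peptide for full effect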
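System: GST-AP2 R879A glutathione beads; medium: PBS, Tween 20 0.05%, BSA 0.1%; reagent: fluorescein-tagged arrestin peptide at 50 nM final; schedule: pre-incubation 12 min, peptide binding 1 h, room temperature; detection: flow cytometry, FL1 (488/535 nm); read-out: inhibition as reduced fluorescein signal on beads, percent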
MEKK2mut PB1 HTS: MEK5 binding signal on mutant MEKK2 PB1, primary screen, biochemical, multiplex bead flow cytometry, Alexa488-MEK5; Alexa488-MEK5 binding to MEKK2 mutant; percent response, % at 10 µM; actives 0.35% (n = 290,000); AID 1530, 2009; in the data active = percent response above about 24%, passing the limit was not always enough
The depositor's hits bear a star; nt = no result shown; [ ] = dose if it differs, or a comment.

SMILES	MEKK3 PB1 HTS	MEKK2 WT-MEK5	Arrestin-AP2 inh	MEKK2mut PB1 HTS
CC(C)(C)c1nnc(NC(=O)Nc2ccc(Cl)cc2)s1	98.0	-4.0*	5.1	2.0
O=C(NC1CCCCC1)C(c1ccccc1)N(C(=O)c1csnn1)C1CCCC1 (stereo not given)	101.0	103.0	2.3	2.0
COc1ccc(/C=C2\Sc3ccc(C(=O)NCCN4CCCCCC4)cc3N(C)C2=O)cc1	108.0	203.0*	-0.5	54.0*
OCCCNCc1ccc(N(c2ccccc2)c2ccccc2)cc1	105.0	141.0*	1.5	33.0*
CCN(CC)c1cccc(OCC(=O)N(C)CCC#N)c1	89.0	nt	12.6	73.0*
COc1ccc(-c2cnc(N)n2CC2CCCO2)cc1 (stereo not given)	97.0	-6.0*	4.0	3.0
Cc1nnc(SCC(=O)NCc2ccccc2Cl)[nH]c1=O	100.0	101.0	-3.3	0.0
CCC1=[N+](C)CCn2c(C)ccc21	99.0	103.0	83.2*	11.0
CN(C)c1ccc(C2N(c3ccc(F)cc3)C(=O)C3CCCN32)cc1 (stereo not given)	92.0	18.0*	23.8	19.0
COC(=O)c1ccc(C(=O)OC)c(NC(=S)N2CCN(c3ccccn3)CC2)c1	94.0	94.0	-27.7	-2.0
COC(=O)c1c(C)nc(C)c(C(=O)OC)c1-c1cccs1	87.0	93.0	-0.9	64.0*
COc1cccc2c1C(=O)c1c(O)c3c(c(O)c1C2=O)C[C@@](O)(C(=O)CO)C[C@@H]3O[C@H]1C[C@H](N)[C@@H](O)[C@H](C)O1	99.0	7.0*	35.4	11.0
COC(=O)[C@H](C(C)C)N(Cc1ccccc1)S(=O)(=O)CCNC1CCCC1	nt	nt	8.5	nt
CCOc1ccc(CCNC(=O)c2cccc(C#N)c2)cc1OCC	90.0	90.0	40.6	-4.0
CS(=O)(=O)Nc1ccc(C2=NN(S(=O)(=O)c3ccc(F)cc3)C(c3ccco3)C2)cc1 (stereo not given)	99.0	3.0*	18.4	18.0
CCOC(=O)CN(c1ccccn1)S(=O)(=O)c1ccccc1	103.0	106.0	8.1	10.0
Cc1c(CN(C)C)c2c(n1C)C(=O)c1ccc(Br)cc1-2	99.0	100.0	-2.7	0.0
Cc1cc(C)nc(NC(=NCCc2c[nH]c3ccccc23)NC(=O)Nc2ccc(Cl)c(Cl)c2)n1	109.0	49.0*	-13.8	47.0
O=C(O)CSc1nnc(COc2cccc3ccccc23)o1	103.0	101.0	-4.3	1.0
COc1ccc2sc(/C=C/c3ccccc3O)[n+](C)c2c1	94.0	4.0*	-7.0	19.0
COc1ccc(C(CNC(=O)c2oc3cc(Br)ccc3c2C)N2CCCCC2)cc1 (stereo not given)	107.0	141.0*	38.9	30.0*
CCCCNC(=O)COC(=O)c1ccccc1F	97.0	97.0	-8.5	-4.0
O=C(CC1C(=O)NCCN1CCCc1ccccc1)NCCc1ccccc1F (stereo not given)	103.0	134.0*	-6.1	28.0*
COc1cc(/C=C(/C#N)c2nc3ccccc3[nH]2)ccc1OCC(=O)Nc1ccccc1C	93.0	91.0	1.7	-5.0
O=C(Cc1ccc(F)cc1)NCc1cccnc1	96.0	92.0	-0.1	-3.0
Cc1c(CCOC(=O)CC23CC4CC(CC(C4)C2)C3)sc[n+]1CC(=O)c1ccccc1	115.0	139.0*	19.8	2.0
CCOC(=O)C(=NC1CCS(=O)(=O)C1)NNc1cc(Cl)ccc1Cl (stereo not given)	91.0	92.0	-20.4	1.0
CC1CCCC(NCC(O)COC(c2ccc(F)cc2)c2ccc(F)cc2)C1C (stereo not given)	101.0	143.0*	-2.0	7.0
O=C(NCc1ccc(Cl)cc1)C1CCC(CNS(=O)(=O)c2ccccc2)CC1 (stereo not given)	102.0	101.0	11.6	8.0
COc1cc2c(cc1NC(=O)c1cc(-c3ccncc3)nc3ccccc13)oc1ccccc12	92.0	16.0*	3.4	17.0
